Values after ≈ are worked out from the molar mass of the structure shown. Positions of bridges follow the written chain, without caps; N, C: chain ends. Non-standard residues stand in square brackets, D forms with d. Residues, ends and D or L forms follow the SMILES beside them. *: point of attachment. Dab(3S-OH) = NC[C@H](O)[C@H](N)C(=O)O; ΔZArg = N=C(N)NCC/C=C(\N)C(=O)O; dOrn = NCCC[C@@H](N)C(=O)O; X1 = CC[C@H](C)CCCCC(=O)*; Dab = NCC[C@H](N)C(=O)O; NH(CH2)4NH2 = NCCCCN*
Columns and labels:
Escherichia coli [1] = assay: Antimicrobial activity against Escherichia coli ATCC BAA-2469 by broth microdilution method; type: functional
Outline: (§1)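 Broth microdilution MIC per CLSI M07-A10, with inoculum prepared by direct colony suspension. Reference strains were from ATCC and NCTC.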

Klebsiella pneumoniae [2] = assay: Antimicrobial activity against Klebsiella pneumoniae NCTC 13443 by broth microdilution method; type: functional; outline: as §1
Klebsiella pneumoniae [3] = assay: Antimicrobial activity against Klebsiella pneumoniae NCTC 13439 by broth microdilution method; type: functional; outline: as §1
Escherichia coli [4] = assay: Antimicrobial activity against Escherichia coli ATCC BAA-2340 by broth microdilution method; type: functional; outline: as §1
Klebsiella pneumoniae [5] = assay: Antimicrobial activity against Klebsiella pneumoniae ATCC BAA-1905 by broth microdilution method; type: functional; outline: as §1
Escherichia coli [6] = assay: Antimicrobial activity against Escherichia coli ATCC BAA-2452 by broth microdilution method; type: functional; outline: as §1
Enterobacter cloacae = assay: Antimicrobial activity against Enterobacter cloacae ATCC BAA-2468 by broth microdilution method; type: functional
Klebsiella pneumoniae [7] = assay: Antimicrobial activity against Klebsiella pneumoniae NCTC 13438 by broth microdilution method; type: functional; outline: as §1
Klebsiella pneumoniae [8] = assay: Antimicrobial activity against Klebsiella pneumoniae NCTC 13442 by broth microdilution method; type: functional
Outline: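 CLSI broth microdilution with direct colony suspension inoculum, per CLSI M07-A10. Reference strain taken from the NCTC collection.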

[9] = tested on: mammalian protein synthesis; assay: Selectivity index, ratio of IC50 for inhibition of mammalian protein synthesis in rabbit reticulocyte lysate system incubated for 1 hr by mammalian cell-free transcription-translation assay to IC50 for Inhibition of bacterial protein synthesis in cell-free Escherichia coli; type: toxicity
Klebsiella pneumoniae [10] = assay: Antimicrobial activity against Klebsiella pneumoniae ATCC BAA-2473 by broth microdilution method; type: functional; outline: as §1
Klebsiella pneumoniae [11] = assay: Antimicrobial activity against Klebsiella pneumoniae ATCC 13883 by broth microdilution method; type: functional; outline: as §1
Escherichia coli [12] = assay: Inhibition of bacterial protein synthesis in cell-free Escherichia coli incubated for 1 hr and measured for every 20 mins by bacterial cell-free transcription-translation assay; type: functional; settings: Escherichia coli
Outline: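 E. coli cell-free coupled transcription-translation used a GFP gene in pEXP5-CT as template, started with 1 μg plasmid in 50 μL reactions. Feed buffer was added at 30 min, with incubation at 30 °C. Fluorescence (ex 475/em 520 nm) was read every 20 min. IC50 was taken at 1 h after feed addition from a four-parameter log(inhibitor)–response fit. Duplicates.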

Klebsiella pneumoniae [13] = assay: Antimicrobial activity against Klebsiella pneumoniae ATCC BAA-1904 by broth microdilution method; type: functional; outline: as §1
Klebsiella pneumoniae [14] = assay: Antimicrobial activity against Klebsiella pneumoniae ATCC BAA-2472 by broth microdilution method; type: functional; outline: as §1
Klebsiella pneumoniae [15] = assay: Antimicrobial activity against Klebsiella pneumoniae ATCC 43816 by broth microdilution method; type: functional; outline: as §1
Klebsiella pneumoniae [16] = assay: Antimicrobial activity against Klebsiella pneumoniae ATCC BAA-2146 by broth microdilution method; type: functional; outline: as §1
[17] = Inhibition of mammalian protein synthesis in rabbit reticulocyte lysate system incubated for 1 hr by mammalian cell-free transcription-translation assay; parameters: species or system Oryctolagus cuniculus
Escherichia coli [18] = assay: microbe, parasite or virus in culture; settings: ATCC 25922
[19] = Klebsiella pneumoniae, ATCC 43816, read-out: MIC

Compound	MIC (Escherichia coli [1]) [µg/mL]	MIC (Klebsiella pneumoniae [2]) [µg/mL]	MIC (Klebsiella pneumoniae [3]) [µg/mL]	MIC (Escherichia coli [4]) [µg/mL]	MIC (Klebsiella pneumoniae [5]) [µg/mL]	MIC (Escherichia coli [6]) [µg/mL]	MIC (Enterobacter cloacae) [µg/mL]	MIC (Klebsiella pneumoniae [7]) [µg/mL]	MIC (Klebsiella pneumoniae [8]) [µg/mL]	selectivity ratio at 1 h [9]	MIC (Klebsiella pneumoniae [10]) [µg/mL]	MIC (Klebsiella pneumoniae [11]) [µg/mL]	IC50 (Escherichia coli [12]) [nM]	MIC (Klebsiella pneumoniae [13]) [µg/mL]	MIC (Klebsiella pneumoniae [14]) [µg/mL]	MIC (Klebsiella pneumoniae [15]) [µg/mL]	MIC (Klebsiella pneumoniae [15]; [19]) [µg/mL]	MIC (Klebsiella pneumoniae [16]) [µg/mL]	IC50 [17] [µM]	MIC (Escherichia coli [18]) [µg/mL]
N=C(N)NCC/C=C(\NC(=O)[C@H](CCCCN)NC(=O)[C@H](Cc1cnc[nH]1)NC(=O)[C@@H]1CCCN1C(=O)[C@@H](CCCN)NC(=O)CNC(=O)[C@@H](NC(=O)[C@@H](NC(=O)[C@@H](N)CCCCN)[C@@H](O)CN)[C@@H](O)CN)C(=O)N[C@@H](CCCCN)C(=O)NCCCCN	4 (≈ 3.16 µM)	4 (≈ 3.16 µM)	2 (≈ 1.58 µM)	8 (≈ 6.33 µM)	4 (≈ 3.16 µM)	8 (≈ 6.33 µM)	4 (≈ 3.16 µM)	4 (≈ 3.16 µM)	8 (≈ 6.33 µM)	16	4 (≈ 3.16 µM)	4 (≈ 3.16 µM)	630	2 (≈ 1.58 µM)	4 (≈ 3.16 µM)	4 (≈ 3.16 µM)	4 (≈ 3.16 µM)	2 (≈ 1.58 µM)	10.3	8 (≈ 6.33 µM)
CC[C@H](C)CCCCC(=O)N[C@@H](CCN)C(=O)N[C@H](C(=O)N[C@@H](CCN)C(=O)N[C@H]1CCNC(=O)[C@H]([C@@H](C)O)NC(=O)[C@H](CCN)NC(=O)[C@H](CCN)NC(=O)[C@H](CC(C)C)NC(=O)[C@@H](Cc2ccccc2)NC(=O)[C@H](CCN)NC1=O)[C@@H](C)O (X1-[Dab]T[Dab][Dab][Dab][dF]L[Dab][Dab]T; lactam 4-C)	0.5 (≈ 0.415 µM)	0.5 (≈ 0.415 µM)	0.5 (≈ 0.415 µM)	0.5 (≈ 0.415 µM)	0.5 (≈ 0.415 µM)	0.5 (≈ 0.415 µM)	0.5 (≈ 0.415 µM)	0.5 (≈ 0.415 µM)	0.5 (≈ 0.415 µM)		0.5 (≈ 0.415 µM)	1 (≈ 0.831 µM)		0.5 (≈ 0.415 µM)	0.5 (≈ 0.415 µM)		0.5 (≈ 0.415 µM)	1 (≈ 0.831 µM)		0.5 (≈ 0.415 µM)
C[C@@H](O)[C@H]1C(=O)N2C(C(=O)O)=C(SCCNC=N)C[C@H]12 [IMIPENEM ANHYDROUS]	> 64	> 64	64 (≈ 214 µM)	32 (≈ 107 µM)	> 64	> 64	> 64	> 64	> 64		> 64	2 (≈ 6.68 µM)		64 (≈ 214 µM)	> 64		1 (≈ 3.34 µM)	> 64		0.5 (≈ 1.67 µM)
C[C@H](NC(=O)[C@@H](NC(=O)[C@@H](N)CCCCN)[C@@H](O)CN)C(=O)NCC(=O)N[C@H](CCCN)C(=O)N1CCC[C@H]1C(=O)N[C@@H](Cc1cnc[nH]1)C(=O)N[C@@H](CCCCN)C(=O)N/C(=C\CCNC(=N)N)C(=O)O	16 (≈ 15.7 µM)	4 (≈ 3.92 µM)	4 (≈ 3.92 µM)	16 (≈ 15.7 µM)	8 (≈ 7.83 µM)	16 (≈ 15.7 µM)	4 (≈ 3.92 µM)	8 (≈ 7.83 µM)	4 (≈ 3.92 µM)	300	4 (≈ 3.92 µM)	4 (≈ 3.92 µM)	550	4 (≈ 3.92 µM)	4 (≈ 3.92 µM)		4 (≈ 3.92 µM)	4 (≈ 3.92 µM)	168	16 (≈ 15.7 µM)
GENTAMICIN	> 64	> 64	1	1	32	> 64	> 64	2	0.25		> 64	1		16	> 64	0.25		> 64		
N=C(N)NCC/C=C(\NC(=O)[C@H](CCCCN)NC(=O)[C@H](Cc1cnc[nH]1)NC(=O)[C@@H]1CCCN1C(=O)[C@@H](CCCN)NC(=O)CNC(=O)[C@@H](NC(=O)[C@@H](NC(=O)[C@@H](N)CCCCN)[C@@H](O)CN)[C@@H](O)CN)C(=O)O (H-K[Dab(3S-OH)][Dab(3S-OH)]G[dOrn]PHK[ΔZArg]-OH)													430				4 (≈ 3.75 µM)			16 (≈ 15 µM)
CO/N=C(\C(=O)N[C@@H]1C(=O)N2C(C(=O)O)=C(CSc3nc(=O)c(O)nn3C)CS[C@H]12)c1csc(N)n1 [CEFTRIAXONE]	> 64	> 64	> 64	> 64	> 64	> 64	> 64	> 64	8 (≈ 14.4 µM)		> 64	< 0.25		> 64	> 64		≤ 0.125	> 64		< 0.25
N=C(N)NCC/C=C(\NC(=O)[C@H](CCCCN)NC(=O)[C@H](Cc1cnc[nH]1)NC(=O)[C@@H]1CCCN1C(=O)[C@@H](CCCN)NC(=O)CNC(=O)CNC(=O)[C@@H](NC(=O)[C@@H](N)CCCCN)[C@@H](O)CN)C(=O)N[C@@H](CCCCN)C(=O)NCCCCN (H-K[Dab(3S-OH)]GG[dOrn]PHK[ΔZArg]K-{NH(CH2)4NH2})													1060				8 (≈ 6.64 µM)			8 (≈ 6.64 µM)
N=C(N)NCC/C=C(\NC(=O)[C@H](CCCCN)NC(=O)[C@H](Cc1cnc[nH]1)NC(=O)[C@@H]1CCCN1C(=O)[C@@H](CCCN)NC(=O)CNC(=O)[C@@H](NC(=O)[C@@H](NC(=O)[C@@H](N)CCCCN)[C@@H](O)CN)[C@@H](O)CN)C(=O)N[C@@H](CCCCN)C(=O)O (H-K[Dab(3S-OH)][Dab(3S-OH)]G[dOrn]PHK[ΔZArg]K-OH)													360				4 (≈ 3.35 µM)			16 (≈ 13.4 µM)
C[C@H](N)C(=O)N[C@H](C(=O)N[C@H](C(=O)NCC(=O)N[C@H](CCCN)C(=O)N1CCC[C@H]1C(=O)N[C@@H](Cc1cnc[nH]1)C(=O)N[C@@H](CCCCN)C(=O)N/C(=C\CCNC(=N)N)C(=O)N[C@@H](CCCCN)C(=O)NCCCCN)[C@@H](O)CN)[C@@H](O)CN (H-A[Dab(3S-OH)][Dab(3S-OH)]G[dOrn]PHK[ΔZArg]K-{NH(CH2)4NH2})													730				8 (≈ 6.63 µM)			16 (≈ 13.3 µM)
CC(C)[C@H](NC(=O)[C@@H](NC(=O)[C@@H](N)CCCCN)[C@@H](O)CN)C(=O)NCC(=O)N[C@H](CCCN)C(=O)N1CCC[C@H]1C(=O)N[C@@H](Cc1cnc[nH]1)C(=O)N[C@@H](CCCCN)C(=O)N/C(=C\CCNC(=N)N)C(=O)N[C@@H](CCCCN)C(=O)NCCCCN (H-K[Dab(3S-OH)]VG[dOrn]PHK[ΔZArg]K-{NH(CH2)4NH2})													800				2 (≈ 1.6 µM)			4 (≈ 3.21 µM)
C[C@@H](NC(=O)CNC(=O)[C@@H](NC(=O)[C@@H](NC(=O)[C@@H](N)CCCCN)[C@@H](O)CN)[C@@H](O)CN)C(=O)N1CCC[C@H]1C(=O)N[C@@H](Cc1cnc[nH]1)C(=O)N[C@@H](CCCCN)C(=O)N/C(=C\CCNC(=N)N)C(=O)N[C@@H](CCCCN)C(=O)NCCCCN													> 40000				> 64			> 64
